Data on three compounds can be found in ChEMBL document CHEMBL1687720 (Antimicrob Agents Chemother, 2009).

For assay [1], the target named is Thioredoxin reductase (Homo sapiens, UniProt Q16881+Q9NNW7+Q86VQ6). Put plainly: Inhibition of thioredoxin reductase in human A549 cells assessed as enzyme activity at 166 µM after 24 hrs by DTNB assay relative to untreated control. Also noted: scale not given: the % may be the effect or the level left.
Assay [2] has as its system A549. Put plainly: Effect on glutathione reductase expression in human A549 cells assessed as transcript level at 166 nM after 24 hrs by RT-qPCR analysis relative to untreated control. It is filed as functional. The conditions noted are these: in the assay text read “166 µM” for “166 nM”. The procedure, abridged: (§1)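 A549 cells are seeded at 2.5 × 10^5 per 25-cm2 well. At 40–45% confluence they are treated for 24 h with 166 or 662 μM, 158 or 315 μM, or 5 or 24 μM compound; controls receive <5% DMSO. Total RNA is DNase-treated and qRT-PCR is run in quadruplicate. Values are normalized to GAPDH and given as % of untreated control.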
(In general: In qPCR the cycle at which signal appears reflects the starting amount.)

In assay [3] the test system is A549. The assay is described as follows: Effect on thioredoxin reductase expression in human A549 cells assessed as transcript level at 662 nM after 24 hrs by RT-qPCR analysis relative to untreated control. It is filed as functional. The following applies: in the assay text read “662 uM” for “662 nM”. The procedure, abridged:
as §1

Assay [4] has as its system Plasmodium falciparum. Put plainly: Antiplasmodial activity against chloroquine-resistant Plasmodium falciparum K1 in presence of artesunate. It is filed as functional.
The subject of assay [5] is Plasmodium falciparum. Put plainly: Antiplasmodial activity against chloroquine-resistant Plasmodium falciparum K1 in presence of amodiaquine. It is filed as functional.
Assay [6] concerns A549. Put plainly: Effect on glutathione peroxidase expression in human A549 cells assessed as transcript level at 166 nM after 24 hrs by RT-qPCR analysis relative to untreated control. It is filed as functional. The following applies: in the assay text read “166 µM” for “166 nM”. In a few lines: as §1
For assay [7], the target named is T1, Glutathione reductase, mitochondrial (Homo sapiens) (UniProt P00390).
T1 sequence (whole entry): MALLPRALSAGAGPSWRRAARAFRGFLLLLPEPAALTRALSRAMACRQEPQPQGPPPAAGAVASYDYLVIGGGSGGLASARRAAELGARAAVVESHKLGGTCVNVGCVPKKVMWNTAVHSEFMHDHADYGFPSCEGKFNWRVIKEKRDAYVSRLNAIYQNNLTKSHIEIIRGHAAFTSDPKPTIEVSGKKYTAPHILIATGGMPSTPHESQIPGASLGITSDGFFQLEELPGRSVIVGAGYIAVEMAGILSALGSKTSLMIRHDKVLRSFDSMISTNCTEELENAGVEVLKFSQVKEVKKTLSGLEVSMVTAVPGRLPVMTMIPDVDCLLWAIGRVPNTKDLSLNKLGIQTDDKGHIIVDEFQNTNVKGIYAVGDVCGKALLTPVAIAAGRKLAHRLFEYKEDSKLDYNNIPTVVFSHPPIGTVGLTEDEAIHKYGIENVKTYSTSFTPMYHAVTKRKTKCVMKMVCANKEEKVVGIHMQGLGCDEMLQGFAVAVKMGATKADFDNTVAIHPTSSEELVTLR
The assay is described as follows: Inhibition of glutathione reductase in human A549 cells assessed as enzyme activity at 662 µM after 24 hrs relative to untreated control. Also noted: scale not given: the % may be the effect or the level left.

For assay [8], the system named is A549. Put plainly: Effect on glutathione reductase expression in human A549 cells assessed as transcript level at 315 nM after 24 hrs by RT-qPCR analysis relative to untreated control. It is filed as functional. The conditions noted are these: in the assay text read “315 µM” for “315 nM”. The procedure, abridged: as §1
The test system of assay [9] is A549. Put plainly: Effect on glutathione S-transferase expression in human A549 cells assessed as transcript level at 315 nM after 24 hrs by RT-qPCR analysis relative to untreated control. It is filed as functional. The conditions noted are these: in the assay text read “315 µM” for “315 nM”. The procedure, abridged: as §1
For assay [10], the system named is A549. Put plainly: Effect on glutathione peroxidase expression in human A549 cells assessed as transcript level at 315 nM after 24 hrs by RT-qPCR analysis relative to untreated control. It is filed as functional. The conditions noted are these: in the assay text read “315 µM” for “315 nM”. The procedure, abridged: as §1
In assay [11] the test system is A549. The assay is described as follows: Inhibition of glutathione peroxidase in human A549 cells assessed as enzyme activity at 315 µM after 24 hrs relative to untreated control. The arrangement: scale not given: the % may be the effect or the level left.
For assay [12], the system named is Plasmodium falciparum. The assay is described as follows: Antiplasmodial activity against chloroquine-sensitive Plasmodium falciparum 3D7 assessed as inhibition of trophozoite stage parasite growth at 526 nM after 24 hrs by [3H]hypoxanthine incorporation assay. It is filed as functional. The following applies: 3D7, read-out: GI. In a few lines: (§2)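 P. falciparum 3D7 is synchronized with sorbitol. […] Cells are washed four times, then labelled with [3H]hypoxanthine for 24 h. Growth is given as % of untreated control for each stage, in triplicate.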

Assay [13] has as its system Plasmodium falciparum. Put plainly: Antiplasmodial activity against chloroquine-sensitive Plasmodium falciparum 3D7 assessed as inhibition of schizont stage parasite growth at 526 nM after 24 hrs by [3H]hypoxanthine incorporation assay. It is filed as functional. The conditions noted are these: read-out: GI. The procedure, abridged: as §2
The subject of assay [14] is Plasmodium falciparum. Put plainly: Upregulation of glutathione synthetase mRNA level in Plasmodium falciparum 3D7 trophozoites at 126 nM after 15 hrs by RT-qPCR analysis relative to untreated control. It is filed as functional. In a few lines:
(§3)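 Synchronized 3D7 trophozoites in RPMI/Albumax culture at 37°C under 3% O2, 3% CO2 were exposed 12, 15 or 18 h, then harvested by 0.02% saponin lysis. RNA was reverse-transcribed and analyzed by real-time PCR in quadruplicate. Quantification used ΔΔCT with 18S rRNA reference (LDH also checked), expressed as % of untreated control.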

Assay [15] concerns Plasmodium falciparum. Put plainly: Upregulation of glutathione S-transferase mRNA level in Plasmodium falciparum 3D7 trophozoites at 126 nM after 12 hrs by RT-qPCR analysis relative to untreated control. It is filed as functional, organism-based. The procedure, abridged:
as §3

The test system of assay [16] is Plasmodium falciparum. Put plainly: Antiplasmodial activity against chloroquine-sensitive Plasmodium falciparum 3D7 assessed as inhibition of ring stage parasite growth at 526 nM after 24 hrs by [3H]hypoxanthine incorporation assay. The following applies: read-out: GI. It is filed as functional. The procedure, abridged: as §2
Assay [17] has as its system Plasmodium berghei. Put plainly: Antimalarial activity against Plasmodium berghei infected in mouse assessed as reduction in parasite load at 10 mg/kg for 4 days treated postinfection measured on day 7. It is filed as functional. Also noted: scale not given: the % may be the effect or the level left. The procedure, abridged: (§4)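 Murine Plasmodium berghei infection model. Compound given subcutaneously at 10 mg/kg for 4 days after infection, 13 treated mice and 13 controls. Parasitemia is compared with untreated controls, with significance by Fisher's exact test.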

Assay [18] relates to Plasmodium falciparum. The assay is described as follows: Downregulation of gamma-glutamylcysteine synthetase mRNA level in Plasmodium falciparum 3D7 trophozoites at 126 nM after 15 hrs by RT-qPCR analysis relative to untreated control. It is filed as functional. The procedure, abridged:
(§5)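 P. falciparum 3D7 trophozoites are exposed to 126 nM compound for 12, 15 or 18 h, then harvested by saponin lysis at 37°C. RNA is extracted and reverse-transcribed, and transcripts are quantified by real-time PCR in quadruplicate. Analysis uses ΔΔCT with 18S rRNA as reference (LDH also checked), expressed as % of untreated control.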

The subject of assay [19] is Plasmodium falciparum. Put plainly: Downregulation of gamma-glutamylcysteine synthetase mRNA level in Plasmodium falciparum 3D7 trophozoites at 126 nM after 18 hrs by RT-qPCR analysis relative to untreated control. It is filed as functional. The procedure, abridged: as §5
Assay [20] deals with Plasmodium berghei. The assay is described as follows: Antimalarial activity against Plasmodium berghei infected in mouse assessed as reduction in parasite load at 10 mg/kg for 4 days treated postinfection measured on day 4. It is filed as functional. The arrangement: scale not given: the % may be the effect or the level left. In a few lines:
as §4

In assay [21] the test system is A549. The assay is described as follows: Inhibition of glutathione peroxidase in human A549 cells assessed as enzyme activity at 5 µM after 24 hrs relative to untreated control. Also noted: scale not given: the % may be the effect or the level left.

Each structure is given as a SMILES string. Active and inactive are the calls of the source. The rule behind the calls is not given here. Some results are limits rather than exact numbers.

As to `O=c1oc2c(O)c(O)cc3c(=O)oc4c(O)c(O)cc1c4c23` [ELLAGIC ACID], the Activity turned out to be 82% in assay [1]; 152% in assay [2]; 131% in assay [3]; 109% in assay [6]; 85% in assay [7]. The FIC50 in assay [4] and in assay [5] was 1 each time.

For `O=c1oc2c(O)c(O)c(O)c3c(=O)oc4c(O)c(O)cc1c4c23` [FLAVELLAGIC ACID], the Activity in assay [8] was 70%; in assay [9], 164%; in assay [10] it was 77%; in assay [11], 112%.

Consider `O=c1oc2c(O)c(O)c(O)c3c(=O)oc4c(O)c(O)c(O)c1c4c23` [CORULEOELLAGIC ACID], for which the inhibition of growth at 0.526 µM in [12] is above 95%; in [13] it was 39%; in assay [16], 38%. Besides, the Activity in assay [14] was 128%; in assay [17] it was 30%; in [18] it was 25%; in [19] it was 25%; in [20], 84%; in assay [21], 85%. The outcome in [15] was inactive.
